Results taken from publication PMC7610571 (Nature chemical biology, 2020).

How the values were obtained:
[1] = target: T1, NUDT15 (Homo sapiens, UniProt Q9NV35); assay: Enzyme-coupled malachite green; type: biochemical; conditions: MG assay
T1 sequence (Q9NV35 1-164): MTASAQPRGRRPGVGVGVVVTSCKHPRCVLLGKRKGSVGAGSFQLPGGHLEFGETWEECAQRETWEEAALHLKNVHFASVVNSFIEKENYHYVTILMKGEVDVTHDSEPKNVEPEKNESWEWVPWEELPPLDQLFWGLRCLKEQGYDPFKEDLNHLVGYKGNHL
Procedure, shortened: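 Excess E. coli pyrophosphatase (0.4 U/mL) added for 20 min, then malachite green for 15 min; A630 read. Buffer-only wells served as the full-inhibition control. Two experiments, each in duplicate.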

[2] = target: T1, NUDT15; assay: PPiLight inorganic pyrophosphate assay, 6-thio-dGTPase activity; type: biochemical
Procedure, shortened: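 6-thio-dGTPase activity of 10 nM NUDT15 in 100 mM Tris acetate pH 7.5, 40 mM NaCl, 100 mM Mg acetate, 1 mM DTT, with 2.5 μM 6-thio-dGTP. Test-compound dilution series ran 13.3 μM–75 pM or 15 μM–2.2 nM, depending on compound. Shaken 30 min at 22 °C; formed PPi detected by PPiLight luminescence.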

[3] = target: T1, NUDT15; assay: Differential scanning fluorimetry; type: binding; conditions: over the DMSO control, dose-dependent
[4] = tested on: BJ-RAS cells versus BJ-hTERT cells; assay: Resazurin viability assay, isogenic fibroblasts; type: cell-based, human
[5] = tested on: NB4 cells; assay: Alkaline comet assay; type: cell-based, human; conditions: NB4, 10 μM TH1760 + 6-TG, 48 h
[6] = tested on: NB4 and HL-60 cells; assay: Thiopurine/TH1760 dose-matrix, resazurin viability; type: cell-based, human; conditions: combined with 6-TG or 6-MP, dose-dependent
Procedure, shortened: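 NB4 and HL-60 cells treated with a dose matrix of 6-TG or 6-MP combined with test compound (pre-treatment 3 h). Resazurin read-out four days after treatment (544/590 nm), viability normalised to DMSO controls. Relative viabilities used for EC50 fitting and SynergyFinder synergy scores. Knockdown matrix in NB4 shRNA lines: 96 h, n=2.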

[7] = tested on: NUDT15; conditions: read-out: Km of NUDT15 for 6-thio-dGTP; cited from earlier work

| improvement of potency compared to hit compound TH884 [1] | potency improvement as compared to TH884 [2] | increase of NUDT15 melting temperature [3] [°C] | reduction of thiopurine EC50 values [6] | Structure (SMILES) | sensitization to 6-TG, tumorigenic versus non-transformed cells [4] | 6-TG-induced DNA damage (comet tail moment) [5] | Km [7] [µM] |
| --- | --- | --- | --- | --- | --- | --- | --- |
| more than 200 fold | over 200 fold | > 10 | ~ 10 fold | O=C(c1ccc2[nH]ccc2c1)N1CCN(S(=O)(=O)c2ccc3[nH]c(=O)oc3c2)CC1 [Compound 18] | preferentially sensitized BJ-RAS cells to 6-TG versus their non-transformed counterpart BJ-hTERT cells | potentiated 6-TG-induced DNA damage in NB4 cells | – |
| – | – | – | – | Nc1nc2c(ncn2[C@H]2C[C@H](O)[C@@H](COP(=O)(O)OP(=O)(O)OP(=O)(O)O)O2)c(=S)[nH]1 [Compound 6-thio-dGTP, 6-thio-dGTP] | – | – | 2 |
